From the EternaBench riboswitch data

Tested on: MS2 coat protein
Experiment: apparent Kd, MS2 coat protein; higher = weaker binding; RNA-MaP array; FMN 200 µM where present
How it was run: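 Stalled E. coli RNA polymerase produced the designs on Illumina sequencing-chip clusters. SNAP-549-labelled MS2 coat protein was added from 0.7 or 1.5 nM, doubling to 3 µM, without and then with constant ligand, in 100 mM Tris-HCl pH 7.5, 80 mM KCl, 4 mM MgCl2, BSA, DTT, yeast tRNA and Tween-20. The apparent Kd is the median of filtered per-cluster fits of green signal normalised to red-channel RNA signal and control-cluster median Fmax.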

[1] = designed as: ON switch for flavin mononucleotide, no ligand
[2] = ligand present: flavin mononucleotide, designed as: ON switch for flavin mononucleotide
[3] = designed as: OFF switch for flavin mononucleotide, no ligand
[4] = ligand present: flavin mononucleotide, designed as: OFF switch for flavin mononucleotide

GUAGUGCUCAUAGGAUAUCGGGAACGACUUAGACAGGUCGUACAUGAGGAUCACCCAUGUAAAGUCGAGAAGGGUGAUCACGCC
apparent Kd [1]: 0.592 µM | apparent Kd [2]: 0.16 µM

GAGUUAGAGGGAGGAUAUUGAGAUAGGACACUACGAGAAGGCUUAUAAUAGAUAAACAUGAGGAUCACCCAUGUCAUGUAAUGG
apparent Kd [3]: 0.0487 µM | apparent Kd [4]: 0.0291 µM

UAGUGCGUUAGAGGAUAUUCUAAAAUAAAAUAAAAGACAUGAGGAUCACCCAUGUAUGUACAUGGGAAGAAGGCUGAUGUGCUA
apparent Kd [1]: 0.438 µM | apparent Kd [2]: 0.0514 µM

AUAAAACAUGAGGAUCACCCAUGUAGAAAUAUGGGAGGAUAUACAAAGACGAAAGUCAAAGUAGAAGGCCUAAAAG
apparent Kd [1]: 0.127 µM | apparent Kd [2]: 0.0335 µM

UCGACCAGCGCCAGUCGAACAUGAGGAUCACCCAUGUACUCCAGAAGGCCGCCCAAGUACGGAGUGGAGGAUAUGGAAGUUCUC
apparent Kd [1]: 0.0473 µM | apparent Kd [2]: 0.0263 µM

AAUAUGUUGCAGAAGGCUAUAUUGUUGUAGUACCUCAUGACAUGAGGAUCACCCAUGUUUGUGUUGGAGGAUAUGCAAUAUAUU
apparent Kd [3]: 0.00782 µM | apparent Kd [4]: 0.00707 µM

GUAGCAACAUGAGGAUCACCCAUGUAGGAUAUCGCUAUUGUAAUCAUGAAACAUGAUUACAAUAGCGAGAAGGACAUUGGCUAC
apparent Kd [3]: 0.00706 µM | apparent Kd [4]: 0.0108 µM

AAGAAACAUGAGGAUCACCCAUGUGAGGAUAUGAGCAAGAAAAGAAAAGAAAGAAGAAUCAGAAGGCACAAAGG
apparent Kd [3]: 0.0396 µM | apparent Kd [4]: 0.0757 µM

UAAAUGUGAGGAUAUCAGGUGUGCUAGCGUACUGGUACAUCUGAGAAGGCACAUGAGGAUCACCCAUGUUCCUU
apparent Kd [3]: 0.0168 µM | apparent Kd [4]: 0.0613 µM

GGAUGACAUAGUCAUCCUUAACGAACAUGAGGAUCACCCAUGUAGGAUAUGCUACUCAAAGAGUAGCAGAAGGGCAUGUGUCUU
apparent Kd [3]: 0.0306 µM | apparent Kd [4]: 0.0688 µM

UGGAUGGUAUGAGGAUAUGCGCGUGAAACGCGCGCAGAAGGCAUGUCAAUAGACAUGAGGAUCACCCAUGUAUUAUCCAUCCAA
apparent Kd [1]: 0.258 µM | apparent Kd [2]: 0.0158 µM

UAGUGCGUUAGAGGAUAUUCAAGGUGAAAAAAAAAUACAUGAGGAUCACCCAUGUAAAAACAUGAGGAGAAGGCUGAUGUGCUA
apparent Kd [1]: 0.0386 µM | apparent Kd [2]: 0.0276 µM

AUUAUAUAGAAAGGAUAUAGAUUAUUAUUUUAACAUGAGGAUCACCCAUGUAGCCUUAUGUAUAACUAGAAGGUUCAUUUAUUA
apparent Kd [3]: 0.0728 µM | apparent Kd [4]: 0.0944 µM

GACUUGCGCACAGGAUAUCCACGGAGCGGACGUGGAGAAGGGUGACAUGAGGAUCACCCAUGUACGUAAGUCUGGAUCACUUCC
apparent Kd [1]: 0.0499 µM | apparent Kd [2]: 0.0379 µM

UUUGAGUUCCGAGGCCGCGAGUUCACAGAAGGCAUUAUUACAUGAGGAUCACCCAUGUGGGUACAUGAGGAUAUGUGAUAUGCG
apparent Kd [1]: 0.0208 µM | apparent Kd [2]: 0.00655 µM

AAUCUGUAGCAGAAGGUCAUUUUUAUAAAUAAGCUGGUGACAUGAGGAUCACCCAUGUAAAGGUUGAAGGAUAUGCAUUCUAUU
apparent Kd [3]: 0.0905 µM | apparent Kd [4]: 0.343 µM

UGCUACGUUUCGUAGCAGUGUCAUCGAGAAGGCCCUGACAUGAGGAUCACCCAUGUUGUUACAUGGGAGGAUAUCGAUGAUACC
apparent Kd [1]: 0.0118 µM | apparent Kd [2]: 0.00525 µM

AUGCUAGUGUGAGGAUAUCAACAUGAGGAUCACCCAUGUUGGAAGUACCCGACAUGAGGUACGGAUGAGAAGGUACAUUAGCAU
apparent Kd [3]: 0.0156 µM | apparent Kd [4]: 0.0253 µM

CGAUAUAUGAAGGGCGAAAGCCCACAUGAGGAUCACCCAUGUAGAAGGCGAGCCGCAACGCGGCUCGAGGAUAUAUAGUAUACA
apparent Kd [3]: 0.00724 µM | apparent Kd [4]: 0.00852 µM

AUGGUUGUCGUAGGAUAUGUAGGAUAUUCCUACAUGAGGAUCACCCAUGUUCGCAUGGAAGAAGGACAGAAGGACGAUGACCAC
apparent Kd [1]: 1.48 µM | apparent Kd [2]: 0.0094 µM

UACAUGAGGAUCACCCAUGUUUUGUCGUGUAUGGUAUUUAUCUAGGAUAUCAAUUUACUUAUUUAUGAGAAGGAGAAUAUUAAU
apparent Kd [3]: 0.0324 µM | apparent Kd [4]: 0.0313 µM

CGUAUAUGGGAGAAGGCAUGUUCCAAAGGGCCAUGAGGAUAUCCUAAGUGUACGCUUUGCGACAUGAGGAUCACCCAUGUAGCA
apparent Kd [1]: 0.00895 µM | apparent Kd [2]: 0.00634 µM

UCCUUGUCCUGAGGAUAUCCGCGGUUCCCAAAAGGAGAAGGCAGGACAUGAGGAUCACCCAUGUACCGAGAAAACGUGCAGAGU
apparent Kd [3]: 0.0127 µM | apparent Kd [4]: 0.105 µM

GGUCCAAUAUGAGGAUAUAGCAUCUUAUUGAUGCUAGAAGGCGUGUCGGUAGACAUGAGGAUCACCCAUGUAUUACAAUGGACC
apparent Kd [1]: 0.11 µM | apparent Kd [2]: 0.0294 µM

AUGGUACAUGAGGAUCACCCAUGUCAGGAUAUCGGCUGUGACGUGAAAAGAGUGUUAGCGAGAAGGGACUGCAA
apparent Kd [3]: 0.0373 µM | apparent Kd [4]: 0.0431 µM

ACUGACAUGAGGAUCACCCAUGUCUUGAAUAGGUCAAAUUCACAGGAUAUGCGCUCGGCCAAGGCGCAGAAGGGUGAUGCAAUG
apparent Kd [1]: 0.0579 µM | apparent Kd [2]: 0.0111 µM

GCCUGCUGGCGAGGAUAUUCUGUGCGGUUCCAGCUCGUGUCUGUUACAUGAGGAUCACCCAUGUGGGAGAAGGUGUCUGUGGCC
apparent Kd [3]: 0.006 µM | apparent Kd [4]: 0.00573 µM

ACAUAAUACGAGAAGGGAGUACAUGAGGAUCACCCAUGUGCUCAGGUGUACUCAGGAUAUCGGCUGACGCAAGGUUCAGGGAAU
apparent Kd [3]: 0.0116 µM | apparent Kd [4]: 0.0943 µM

CAGCAAUGUAAGAAGGCUGCUCCGAUUAGGAGCAGAGGAUAUUACAUGAGGAUCACCCAUGUAUAAAAUAAUAGCUGAAAUAAU
apparent Kd [3]: 0.00637 µM | apparent Kd [4]: 0.00769 µM

CCGGAAACGGGUAGCUGUACAUGAGGAUCACCCAUGUGAUCAGAGGAUAUGGAUCCUAAUUGGAUCCAGAAGGCUGUCAGCUAC
apparent Kd [1]: 0.119 µM | apparent Kd [2]: 0.0291 µM

AAAUAAAGCAGUGUAUUAAUAUAACAUGAGGAUCACCCAUGUAGAAGGCUCGAGCAAUAUGCUCGAGAGGAUAUACAACACUGC
apparent Kd [3]: 0.0073 µM | apparent Kd [4]: 0.00718 µM

UUUCUUGAUGUCAGGAUAUCGGGCACAAAAUCUAACGAGAAGGGACAUGAGGAUCACCCAUGUACGUUUUUGGG
apparent Kd [3]: 0.0929 µM | apparent Kd [4]: 0.249 µM

UUGGACGUCGUAGGAUAUGUAGGAUAUUCCUACAUGAGGAUCACCCAUGUUGACAUGGAAGAACGACAGAAGGACGAUGUCCAU
apparent Kd [1]: 0.13 µM | apparent Kd [2]: 0.00746 µM

UGACUGAUAUAGAAGGGUAUGUGGGAAUUACAUGAGGAUCACCCAUGUUUUAUAGGAUAUGUAUAUAGUUUUUAAUCAAGUUUA
apparent Kd [3]: 0.0482 µM | apparent Kd [4]: 0.0368 µM

GGGCUGUCAGGAUAUCUCGGGCUCGGGUAAACUCGGGCUCGGGAGAAGGGACAUGAGGAUCACCCAUGUGGCUC
apparent Kd [3]: 0.0421 µM | apparent Kd [4]: 0.0515 µM

GAAGCACGCAUUAACAUGAGGAUCACCCAUGUGAAAACACGUGAGGAUAUCGAUCUGAAGAAGAUCGAGAAGGCACCGUGCUAA
apparent Kd [1]: 0.00553 µM | apparent Kd [2]: 0.00511 µM

UUAGGCUGAAGAUCAAUUAAUUAACAUGAGGAUCACCCAUGUAAGGAUAUCAGCUCGAUUAGAGCUGAGAAGGUACAUGCAGCC
apparent Kd [3]: 0.11 µM | apparent Kd [4]: 0.565 µM

ACCUAUGAGGAGGAUAUACGGUGCGAAAGGAAGGUAGAAGGCUUCACAUGAGGAUCACCCAUGUCUAUAAGCGA
apparent Kd [3]: 0.0309 µM | apparent Kd [4]: 0.0295 µM

GAACAUGAGGAUCACCCAUGUUCUCCAGAAGGCCGUACAUUUAAAAGUGGAUGGAUUAGUAUUGCGGAGGAUAUGGAGGUGCAA
apparent Kd [1]: 0.102 µM | apparent Kd [2]: 0.0611 µM

AGAAACUAGGAGAAGGACAUAUGAUUAAGACGAAACAUGAGGAUCACCCAUGUAGGAUAUCCUAGUUUCAGGAUCGUGAGAUCA
apparent Kd [3]: 0.00758 µM | apparent Kd [4]: 0.0153 µM

UGCGUGGUCACAGGAUAUGCAAGAUAAACUUUAGCAGAAGGGUGAUCAAUCAGCUCAAUACCACAUGAGGAUCACCCAUGUCUA
apparent Kd [1]: 0.0534 µM | apparent Kd [2]: 0.258 µM

UGCUGUGUCAGAGGAUAUACUCUAAUAAUCCAUUGCAAAUAGCGAUGGACAUGAGGAUCACCCAUGUAGAAGGCUGGCACAGCA
apparent Kd [3]: 0.0702 µM | apparent Kd [4]: 0.152 µM

ACAUGAUAUGUAGGAUAUCACAUUAAUUGAUUAAUAUAUCAAUAUAGAAUUUGAGAAGGACAUUUACAUGAGGAUCACCCAUGU
apparent Kd [3]: 0.0107 µM | apparent Kd [4]: 0.00871 µM

AAUAUGCAAGGAUAUACAACGUAGCUACGACGGAACGGGCUACAUGAGGAUCACCCAUGUAGAAGGUGCUACGC
apparent Kd [3]: 0.0152 µM | apparent Kd [4]: 0.0167 µM

UUUUACCGAGGAUAUACAUAUAAAUAAUAAUCCUCAUUAUUACAUGAGGAUCACCCAUGUAGAAGGCGGAUUUU
apparent Kd [3]: 0.0892 µM | apparent Kd [4]: 0.0668 µM

AGGCCGGGAGGAUAUCCAAUAUAUGACAUGAGGAUCACCCAUGUUUCCACUCGUACCUCCGGAGAAGGCCCGGCGA
apparent Kd [3]: 0.0211 µM | apparent Kd [4]: 0.0199 µM

UGGCGCAUGUGAGGAUAUAGUGGGUAGUAACUACUAGAAGGUACAUGAGGAUCACCCAUGUACUUGGGUUUGUCAGGAACUCCU
apparent Kd [3]: 0.00657 µM | apparent Kd [4]: 0.00833 µM

UGUCGGAGCAGAGGAUAUACAUGAGGAUCACCCAUGUAAAUGGAAGAAGACUGGAAACAGUCAAUGUAGAAGGCUGCUCCGACA
apparent Kd [3]: 0.125 µM | apparent Kd [4]: 0.694 µM

UUAUGAUAGAUAGGAUAUACAAUGGAUUAAGAAGUAGAAGGAUCAAGUGGGAAAUGAACAUGAGGAUCACCCAUGUAAUAGGUU
apparent Kd [1]: 0.127 µM | apparent Kd [2]: 0.0835 µM

AAGAGUAGAGGAUAUACGAAAAAAGAGUCGAAAGACUCGGGACAUGAGGAUCACCCAUGUAGAAGGCUACUCAA
apparent Kd [3]: 0.0254 µM | apparent Kd [4]: 0.12 µM

CGUGCUAUGUAGAAGGCAGAUCUGAUUCAGAUCUGAGGAUAUACAUGAGGAUCACCCAUGUUAUGCACCAGCACGAGAGUGCAG
apparent Kd [3]: 0.00718 µM | apparent Kd [4]: 0.0144 µM

GCCUUGUCAGGAUAUCCGCGCGGGUGGCGCAUGCACUGCGUGGAGAAGGGACAUGAGGAUCACCCAUGUGCGUA
apparent Kd [3]: 0.0892 µM | apparent Kd [4]: 0.317 µM

GAAUACCUAGGAUAUACAUGAGGAUCACCCAUGUUAAUAUUUGCAUAUUCAUCCUCUGGUAGAAGGAGGAAACU
apparent Kd [3]: 0.0161 µM | apparent Kd [4]: 0.0146 µM

AUAUUGUGAGGAUAUGAACUUAGUAUCGAAAGAUACUAACUUCAGAAGGCACAUGAGGAUCACCCAUGUUUCUC
apparent Kd [3]: 0.0723 µM | apparent Kd [4]: 0.689 µM

GAAAAACAUGAGGAUCACCCAUGUAAGGAUAUGCUGAAAAAACACUGGAAACAGUGCAGCAGAAGGUACAAAAG
apparent Kd [3]: 0.0651 µM | apparent Kd [4]: 0.103 µM
